Data taken from ChEMBL document CHEMBL2331168, “Anticonvulsant evaluation of aminoalkanol derivatives of 2- and 4-methylxanthone” (Bioorg Med Chem, 2013).
Calls of active or inactive are those of the source.

Assays:
Mus musculus [1] = assay: Neurotoxicity in albino mouse assessed as minimal motor impairment at 300 mg/kg, ip after 4 hrs by rotorod test; format: toxicity, organism-based; set-up: dose 300 mg/kg, route intraperitoneal; conditions: in vivo
Procedure, shortened: (§1)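 Male albino mice (Carworth Farms No. 1) were dosed ip with suspensions in 0.5% methylcellulose and put on a 1 in. knurled rod rotating at 6 rpm at set times after dosing. Neurotoxicity meant failure to stay on the rod for at least 1 min in each of three trials. Scored as impaired/tested.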

Mus musculus [2] = assay: Neurotoxicity in albino mouse assessed as minimal motor impairment at 100 mg/kg, ip after 4 hrs by rotorod test; format: toxicity, organism-based; set-up: dose 100 mg/kg, route intraperitoneal; conditions: in vivo; procedure, shortened: as §1
Mus musculus [3] = assay: Neurotoxicity in albino mouse assessed as minimal motor impairment at 100 mg/kg, ip after 1 hr by rotorod test; format: toxicity, organism-based; set-up: dose 100 mg/kg, route intraperitoneal; conditions: in vivo; procedure, shortened: as §1
Mus musculus [4] = assay: Neurotoxicity in albino mouse assessed as minimal motor impairment at 100 mg/kg, ip after 0.25 hrs by rotorod test; format: toxicity, organism-based; set-up: dose 100 mg/kg, route intraperitoneal; conditions: in vivo; procedure, shortened: as §1
Mus musculus [5] = assay: Anticonvulsant activity in albino mouse assessed as protection against subcutaneous pentetrazole-induced seizures at 100 mg/kg, ip after 4 hrs; format: functional, organism-based; set-up: dose 100 mg/kg
Procedure, shortened: (§2)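 Male albino mice (Carworth Farms No. 1) received compound ip in 0.5% methylcellulose, then pentetrazole 85 mg/kg sc in 0.9% NaCl at 0.5 or 4 h. Mice were watched for at least 30 min. Protection meant no threshold seizure, defined as a single clonic spasm lasting at least 5 s. Scored as protected/tested.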

Mus musculus [6] = assay: Anticonvulsant activity in albino mouse assessed as protection against subcutaneous pentetrazole-induced seizures at 300 mg/kg, ip after 0.5 hrs; format: functional, organism-based; set-up: dose 300 mg/kg; procedure, shortened: as §2
Mus musculus [7] = assay: Anticonvulsant activity in albino mouse assessed as protection against subcutaneous pentetrazole-induced seizures at 100 mg/kg, ip after 0.5 hrs; format: functional, organism-based; set-up: dose 100 mg/kg; procedure, shortened: as §2
Mus musculus [8] = assay: Anticonvulsant activity in albino mouse assessed as protection against subcutaneous pentetrazole-induced seizures at 30 mg/kg, ip after 0.5 hrs; format: functional, organism-based; set-up: dose 30 mg/kg; procedure, shortened: as §2
Mus musculus [9] = assay: Anticonvulsant activity in albino mouse assessed as protection against maximal electroshock-induced seizures at 300 mg/kg, ip after 4 hrs; format: functional, organism-based; set-up: dose 300 mg/kg
Procedure, shortened: (§3)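 Male albino mice (Carworth Farms No. 1) were given the compound ip as a suspension in 0.5% methylcellulose at 3–300 mg/kg. MES testing was at 0.5 and 4 h, sometimes also at 0.25 and 1 h. Current was 60 Hz, 50 mA, 0.2 s via corneal electrodes, with saline eye drops. Protection meant no hindlimb tonic extension, scored as protected/tested.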

Mus musculus [10] = assay: Anticonvulsant activity in albino mouse assessed as protection against maximal electroshock-induced seizures at 100 mg/kg, ip after 4 hrs; format: functional, organism-based; set-up: dose 100 mg/kg; procedure, shortened: as §3
Mus musculus [11] = assay: Anticonvulsant activity in albino mouse assessed as protection against maximal electroshock-induced seizures at 30 mg/kg, ip after 4 hrs; format: functional, organism-based; set-up: dose 30 mg/kg; procedure, shortened: as §3
Mus musculus [12] = assay: Anticonvulsant activity in albino mouse assessed as protection against maximal electroshock-induced seizures at 100 mg/kg, ip after 1 hr; format: functional, organism-based; set-up: dose 100 mg/kg; procedure, shortened: as §3
Mus musculus [13] = assay: Anticonvulsant activity in albino mouse assessed as protection against maximal electroshock-induced seizures at 300 mg/kg, ip after 0.5 hrs; format: functional, organism-based; set-up: dose 300 mg/kg; procedure, shortened: as §3
Mus musculus [14] = assay: Anticonvulsant activity in albino mouse assessed as protection against maximal electroshock-induced seizures at 100 mg/kg, ip after 0.5 hrs; format: functional, organism-based; set-up: dose 100 mg/kg; procedure, shortened: as §3
Mus musculus [15] = assay: Anticonvulsant activity in albino mouse assessed as protection against maximal electroshock-induced seizures at 30 mg/kg, ip after 0.5 hrs; format: functional, organism-based; set-up: dose 30 mg/kg; procedure, shortened: as §3
Mus musculus [16] = assay: Anticonvulsant activity in albino mouse assessed as protection against maximal electroshock-induced seizures at 100 mg/kg, ip after 0.25 hrs; format: functional, organism-based; set-up: dose 100 mg/kg; procedure, shortened: as §3
[17] = Neurotoxicity in ip dosed albino mouse assessed as minimal motor impairment after 0.25 hrs by rotorod test; format: toxicity, organism-based; conditions: in vivo
Procedure, shortened: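 TD50, with 95% confidence intervals, was the ip dose causing neurotoxicity in 50% of male albino mice. Deficit was judged on the rotorod: a 1 in. knurled rod at 6 rpm, where failure to hold on for 1 min in each of three trials counted as deficit. Read at the stated time after dosing.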

Mus musculus [18] = assay: Anticonvulsant activity in ip dosed albino mouse assessed as protection against subcutaneous pentetrazole-induced seizures after 1 hr; format: functional
Mus musculus [19] = species on record: Mus musculus; assay: Protective index, ratio TD50 for albino mouse to ED50 for albino mouse by maximal electroshock-induced seizure test after 1 hr; format: functional
Procedure, shortened: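 Protective index was calculated as mouse ip TD50 (rotorod) divided by mouse ip MES ED50, both obtained by quantitative dose-response testing at the stated post-dose time.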

Mus musculus [20] = assay: Anticonvulsant activity in ip dosed albino mouse assessed as protection against maximal electroshock-induced seizures after 1 hr; format: functional
Procedure, shortened: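 ED50, with 95% confidence intervals, was the ip dose protecting 50% of mice in the MES test. It was measured at the stated post-dose time in male albino mice given suspensions in 0.5% methylcellulose. MES used 60 Hz, 50 mA, 0.2 s corneal stimulation, and the endpoint was abolition of hindlimb tonic extension.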

Mus musculus [21] = assay: Neurotoxicity in albino mouse assessed as minimal motor impairment at 30 mg/kg, ip after 4 hrs by rotorod test; format: toxicity, organism-based; set-up: dose 30 mg/kg, route intraperitoneal; conditions: in vivo; procedure, shortened: as §1
Mus musculus [22] = assay: Neurotoxicity in albino mouse assessed as minimal motor impairment at 10 mg/kg, ip after 0.5 hrs by rotorod test; format: toxicity, organism-based; set-up: dose 10 mg/kg, route intraperitoneal; conditions: in vivo; procedure, shortened: as §1
Mus musculus [23] = assay: Neurotoxicity in albino mouse assessed as minimal motor impairment at 3 mg/kg, ip after 0.5 hrs by rotorod test; format: toxicity, organism-based; set-up: dose 3 mg/kg, route intraperitoneal; conditions: in vivo; procedure, shortened: as §1
Mus musculus [24] = assay: Anticonvulsant activity in albino mouse assessed as protection against subcutaneous pentetrazole-induced seizures at 300 mg/kg, ip after 4 hrs; format: functional, organism-based; set-up: dose 300 mg/kg; procedure, shortened: as §2
Mus musculus [25] = assay: Anticonvulsant activity in albino mouse assessed as protection against subcutaneous pentetrazole-induced seizures at 30 mg/kg, ip after 4 hrs; format: functional, organism-based; set-up: dose 30 mg/kg; procedure, shortened: as §2
Mus musculus [26] = assay: Anticonvulsant activity in albino mouse assessed as protection against maximal electroshock-induced seizures at 3 mg/kg, ip after 0.5 hrs; format: functional, organism-based; set-up: dose 3 mg/kg; procedure, shortened: as §3
Mus musculus [27] = assay: Neurotoxicity in albino mouse assessed as minimal motor impairment at 30 mg/kg, ip after 0.5 hrs by rotorod test; format: toxicity, organism-based; set-up: dose 30 mg/kg, route intraperitoneal; conditions: in vivo; procedure, shortened: as §1
Rattus norvegicus [28] = assay: Neurotoxicity in Sprague-Dawley rat assessed as minimal motor impairment at 30 mg/kg, po after 1 hr by rotorod test; conditions: in vivo
Rattus norvegicus [29] = assay: Neurotoxicity in Sprague-Dawley rat assessed as minimal motor impairment at 30 mg/kg, po after 4 hrs by rotorod test; conditions: in vivo
Rattus norvegicus [30] = assay: Neurotoxicity in Sprague-Dawley rat assessed as minimal motor impairment at 30 mg/kg, po after 2 hrs by rotorod test; conditions: in vivo
Rattus norvegicus [31] = assay: Neurotoxicity in Sprague-Dawley rat assessed as minimal motor impairment at 30 mg/kg, po after 0.5 hrs by rotorod test; conditions: in vivo
Rattus norvegicus [32] = assay: Neurotoxicity in Sprague-Dawley rat assessed as minimal motor impairment at 30 mg/kg, po after 0.25 hrs by rotorod test; conditions: in vivo

COc1ccc2c(=O)c3cccc(CN(C)C(C)CO)c3oc2c1 (racemic)
active: Activity (Mus musculus [9]) | Activity (Mus musculus [13])
Non-toxic: Activity (Mus musculus [1]) | Activity (Mus musculus [2]) | Activity (Mus musculus [3]) | Activity (Mus musculus [4])
inactive: Activity (Mus musculus [5]) | Activity (Mus musculus [6]) | Activity (Mus musculus [7]) | Activity (Mus musculus [8]) | Activity (Mus musculus [10]) | Activity (Mus musculus [11]) | Activity (Mus musculus [12]) | Activity (Mus musculus [14]) | Activity (Mus musculus [15]) | Activity (Mus musculus [16])

CC[C@@H](CO)NCc1ccc2oc3cc(OC)ccc3c(=O)c2c1
Toxic: Activity (Mus musculus [1])
>8.41: Ratio TD50/ED50 (Mus musculus [19])
Non-toxic: Activity (Mus musculus [2]) | Activity (Mus musculus [21]) | Activity (Mus musculus [22]) | Activity (Mus musculus [23]) | Activity (Mus musculus [27]) | Activity (Rattus norvegicus [28]) | Activity (Rattus norvegicus [29]) | Activity (Rattus norvegicus [30]) | Activity (Rattus norvegicus [31]) | Activity (Rattus norvegicus [32])
> 400 mg/kg: TD50 at 0.25 h [17]
47.6 mg/kg: ED50 (Mus musculus [20])
> 200 mg/kg: ED50 (Mus musculus [18])
inactive: Activity (Mus musculus [24]) | Activity (Mus musculus [5]) | Activity (Mus musculus [6]) | Activity (Mus musculus [25]) | Activity (Mus musculus [7]) | Activity (Mus musculus [8]) | Activity (Mus musculus [11]) | Activity (Mus musculus [26])
active: Activity (Mus musculus [9]) | Activity (Mus musculus [10]) | Activity (Mus musculus [13]) | Activity (Mus musculus [14]) | Activity (Mus musculus [15])
